Experimental data reported in ChEMBL document CHEMBL4011622, “The Structure-Activity Relationship of a Tetrahydroisoquinoline Class of N-Methyl-d-Aspartate Receptor Modulators that Potentiates GluN2B-Containing N-Methyl-d-Aspartate Receptors” (J Med Chem, 2017).

Legend:
[1] = biological target: T1, Glutamate NMDA receptor; Grin1/Grin2b (Rattus norvegicus) (UniProt P35439+Q00960); test: Positive allosteric modulation of recombinant rat GluN1/GluN2B receptor expressed in xenopus laevis oocyte assessed as potentiation of glutamate and glycine-induced current response at 30 uM at holding potential -40mV by two electrode voltage clamp method relative to control
Outline: (§1)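 Two-electrode voltage clamp at -40 mV, 23°C, pH 7.4 Ba²⁺ recording solution, on Xenopus oocytes expressing rat NMDA receptors. Currents were evoked by 100 µM glutamate plus 30 µM glycine, with compound co-applied (DMSO 0.05–0.5% final). […] Each compound used at least 4 oocytes from at least 2 frogs.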

[2] = biological target: Ionotropic glutamate receptor NMDA 1/2D (Rattus norvegicus, UniProt P35439+Q62645); test: Positive allosteric modulation of recombinant rat GluN1/GluN2D receptor expressed in xenopus laevis oocyte assessed as potentiation of glutamate and glycine-induced current response at holding potential -40mV by two electrode voltage clamp method
Outline: (§2)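 Two-electrode voltage clamp at -40 mV, 23°C, pH 7.4 Ba²⁺ recording solution, on Xenopus oocytes expressing rat NMDA receptors. Currents were evoked by 100 µM glutamate plus 30 µM glycine, with compound co-applied (DMSO 0.05–0.5% final). Each compound used at least 4 oocytes from at least 2 frogs.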

[3] = biological target: Glutamate NMDA receptor; Grin1/Grin2c (Rattus norvegicus, UniProt P35439+Q00961); test: Positive allosteric modulation of recombinant rat GluN1/GluN2C receptor expressed in xenopus laevis oocyte assessed as potentiation of glutamate and glycine-induced current response at holding potential -40mV by two electrode voltage clamp method; outline: as §2
[4] = biological target: T2, Glutamate NMDA receptor; Grin1/Grin2c (Rattus norvegicus) (UniProt P35439+Q00961); test: Positive allosteric modulation of recombinant rat GluN1/GluN2C receptor expressed in xenopus laevis oocyte assessed as potentiation of glutamate and glycine-induced current response at 30 uM at holding potential -40mV by two electrode voltage clamp method relative to control; outline: as §2
[5] = biological target: Glutamate NMDA receptor; Grin1/Grin2b (Rattus norvegicus, UniProt P35439+Q00960); test: Positive allosteric modulation of recombinant rat GluN1/GluN2B receptor expressed in xenopus laevis oocyte assessed as potentiation of glutamate and glycine-induced current response at holding potential -40mV by two electrode voltage clamp method; outline: as §2
[6] = biological target: T1, Glutamate NMDA receptor; Grin1/Grin2b (Rattus norvegicus); test: Positive allosteric modulation of recombinant rat GluN1/GluN2B receptor expressed in xenopus laevis oocyte assessed as compound concentration required to show two fold increase in glutamate and glycine-induced current response at holding potential -40mV by two electrode voltage clamp method
[7] = biological target: T3, Ionotropic glutamate receptor NMDA 1/2D (Rattus norvegicus) (UniProt P35439+Q62645); test: Positive allosteric modulation of recombinant rat GluN1/GluN2D receptor expressed in xenopus laevis oocyte assessed as potentiation of glutamate and glycine-induced current response at 30 uM at holding potential -40mV by two electrode voltage clamp method relative to control; outline: as §2
[8] = biological target: T2, Glutamate NMDA receptor; Grin1/Grin2c (Rattus norvegicus); test: Positive allosteric modulation of recombinant rat GluN1/GluN2C receptor expressed in xenopus laevis oocyte assessed as compound concentration required to show two fold increase in glutamate and glycine-induced current response at holding potential -40mV by two electrode voltage clamp method
[9] = biological target: T3, Ionotropic glutamate receptor NMDA 1/2D (Rattus norvegicus); test: Positive allosteric modulation of recombinant rat GluN1/GluN2D receptor expressed in xenopus laevis oocyte assessed as compound concentration required to show two fold increase in glutamate and glycine-induced current response at holding potential -40mV by two electrode voltage clamp method
[10] = biological target: T2, Glutamate NMDA receptor; Grin1/Grin2c (Rattus norvegicus); test: Positive allosteric modulation of recombinant rat GluN1/GluN2C receptor expressed in xenopus laevis oocyte assessed as potentiation of glutamate and glycine-induced current response at 10 uM at holding potential -40mV by two electrode voltage clamp method relative to control; settings: for Activity: 30 uM, in the assay text read “at 30 uM” for “at 10 uM”; outline: as §1
[11] = biological target: T3, Ionotropic glutamate receptor NMDA 1/2D (Rattus norvegicus); test: Positive allosteric modulation of recombinant rat GluN1/GluN2D receptor expressed in xenopus laevis oocyte assessed as potentiation of glutamate and glycine-induced current response at 10 uM at holding potential -40mV by two electrode voltage clamp method relative to control; outline: as §1
[12] = biological target: T1, Glutamate NMDA receptor; Grin1/Grin2b (Rattus norvegicus); test: Positive allosteric modulation of recombinant rat GluN1/GluN2B receptor expressed in xenopus laevis oocyte assessed as potentiation of glutamate and glycine-induced current response at 10 uM at holding potential -40mV by two electrode voltage clamp method relative to control; settings: 30 uM, in the assay text read “at 30 uM” for “at 10 uM”; outline: as §1

Structure (SMILES) | Emax [1] [%] | EC50 [2] [µM] | EC50 [3] [µM] | Emax [4] [%] | EC50 [5] [µM] | CD [6] [µM] | Emax [7] [%] | Activity [1] [%] | Activity [4] [%] | Activity [7] [%] | Emax ([10]; 10 uM) [%] | Activity [10] [%] | Activity [11] [%] | Emax [11] [%] | Emax [12] [%] | CD [8] [µM] | CD [9] [µM]
CC(C)Oc1ccc(OCC2c3ccc(OC(C)C)cc3CCN2C(=S)c2cccc(Cl)c2)cc1 (stereo not given) | 209 | 0.41 | 0.48 | 141 | 0.55 | 4 | 152 | – | – | – | – | – | – | – | – | – | –
COc1ccc(OC[C@@H]2c3ccc(OC(C)C)cc3CCN2C(=O)c2cccc(Cl)c2)cc1 | 276 | 3.8 | – | 277 | – | 3.5 | 267 | – | – | – | – | – | – | – | – | 3.5 | 4.4
COc1ccc(OCC2c3ccc(OC4CCCCC4)cc3CCN2C(=O)c2cccc(Cl)c2)cc1 (stereo not given) | 265 | 1.9 | 1.2 | 225 | 2.7 | – | 317 | 259 | 222 | 309 | – | – | – | – | – | – | –
CCOc1ccc(OCC2c3ccc(OC4CCCC4)cc3CCN2C(=O)c2cccc(Cl)c2)cc1 (stereo not given) | – | 4.3 | 4.2 | – | 4 | – | – | – | – | – | 210 | 187 | 193 | 188 | 221 | – | –
CCOc1ccc(OCC2c3ccc(OC(C)C)cc3CCN2C(=O)c2ccc(F)c(F)c2)cc1 (stereo not given) | 173 | 2.9 | 1.8 | 150 | 3.7 | – | 137 | 172 | 145 | 133 | – | – | – | – | – | – | –
COc1ccc(OCC2c3ccc(OC(C)C)cc3CCN2C(=O)c2cccc([N+](=O)[O-])c2)cc1 (stereo not given) | 203 | 3.4 | 2.8 | 358 | 5.3 | – | 351 | 198 | 337 | 335 | – | – | – | – | – | – | –

Now from value to compound, other results behind:

Emax [1] [%] | EC50 [2] [µM] | EC50 [3] [µM] | Emax [4] [%] | EC50 [5] [µM] | CD [6] [µM] | Emax [7] [%] | Activity [1] [%] | Activity [4] [%] | Activity [7] [%] | Emax ([10]; 10 uM) [%] | Activity [10] [%] | Activity [11] [%] | Emax [11] [%] | Emax [12] [%] | Structure (SMILES) | CD [8] [µM] | CD [9] [µM]
– | – | – | – | – | – | – | – | – | – | – | 150 | 122 | – | – | CCOc1ccc(OCC2c3ccc(OC(C)C)cc3CCN2C(=O)c2ccc(Cl)c(Cl)c2)cc1 (stereo not given) | – | –
130 | 1.7 | 1.5 | 192 | 1.4 | – | 152 | 130 | 189 | 150 | – | – | – | – | – | CC(C)Oc1ccc2c(c1)CCN(C(=O)c1cccc(Cl)c1)C2COc1ccc(OC(F)(F)F)cc1 (stereo not given) | – | –
172 | 1.6 | 0.69 | 310 | 1.7 | – | 414 | 159 | 215 | 408 | – | – | – | – | – | COc1ccc(OCC2c3ccc(OC(C)C)cc3CCN2C(=O)c2cccc(I)c2)cc1 (stereo not given) | – | –
188 | 22 | 4.7 | 342 | 9.3 | – | 413 | 146 | 273 | 231 | – | – | – | – | – | COc1ccc(OCC2c3ccc(N4CCOCC4)cc3CCN2C(=O)c2cccc(Cl)c2)cc1 (stereo not given) | – | –
213 | 0.58 | 0.38 | 154 | 0.49 | 1.4 | 179 | – | – | – | – | – | – | – | – | CCOc1ccc(OC[C@@H]2c3ccc(OC(C)C)cc3CCN2C(=S)c2cccc(F)c2)cc1 | – | –
214 | 0.48 | 0.48 | 307 | 0.32 | 1.5 | 293 | – | – | – | – | – | – | – | – | COc1ccc(OC[C@@H]2c3ccc(OC(C)C)cc3CCN2C(=S)c2cccc(Cl)c2)cc1 | 0.5 | 0.5
174 | 0.28 | 0.94 | 166 | 0.34 | – | 135 | – | – | – | – | – | – | – | – | CCOc1ccc(OCC2c3ccc(OC(C)C)cc3CCN2C(=S)c2cccc(Br)c2)cc1 (stereo not given) | – | –
